For 2 compounds, inhibition, IC50 and Activity results are on record in ChEMBL document CHEMBL4765378, “Discovery of simplified benzazole fragments derived from the marine benzosceptrin B as necroptosis inhibitors involving the receptor interacting protein Kinase-1” (Eur J Med Chem, 2020).

Data set [1] addresses T1, Receptor-interacting serine/threonine-protein kinase 1 (Homo sapiens) (UniProt Q13546).
T1 sequence (whole entry): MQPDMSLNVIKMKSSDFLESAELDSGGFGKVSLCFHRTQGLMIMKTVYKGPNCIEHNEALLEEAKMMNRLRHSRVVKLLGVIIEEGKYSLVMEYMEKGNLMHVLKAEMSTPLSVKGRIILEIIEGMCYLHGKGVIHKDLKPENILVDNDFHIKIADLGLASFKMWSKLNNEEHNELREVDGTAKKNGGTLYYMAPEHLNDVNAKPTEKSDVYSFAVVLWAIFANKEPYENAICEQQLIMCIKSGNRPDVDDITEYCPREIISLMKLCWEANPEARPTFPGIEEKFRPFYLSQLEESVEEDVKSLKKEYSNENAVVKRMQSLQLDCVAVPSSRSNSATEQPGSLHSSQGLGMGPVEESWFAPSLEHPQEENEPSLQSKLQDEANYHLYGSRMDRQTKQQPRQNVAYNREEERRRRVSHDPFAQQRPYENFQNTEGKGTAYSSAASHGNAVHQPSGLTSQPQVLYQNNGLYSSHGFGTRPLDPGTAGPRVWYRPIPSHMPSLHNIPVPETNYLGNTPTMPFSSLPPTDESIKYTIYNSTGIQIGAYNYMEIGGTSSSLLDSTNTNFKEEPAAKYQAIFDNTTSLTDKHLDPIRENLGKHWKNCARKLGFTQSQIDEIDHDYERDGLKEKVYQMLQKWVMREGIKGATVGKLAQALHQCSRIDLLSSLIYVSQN
The data set can be described thus: Inhibition of RIPK1 in human FADD-deficient Jurkat I 2.1 cells assessed as protection against TNFalpha-induced necroptosis measured after 24 hrs by MTS assay.

The target of data set [2] is T2, Tyrosine-protein kinase JAK3 (Homo sapiens, UniProt P52333).
T2 sequence (P52333 whole entry): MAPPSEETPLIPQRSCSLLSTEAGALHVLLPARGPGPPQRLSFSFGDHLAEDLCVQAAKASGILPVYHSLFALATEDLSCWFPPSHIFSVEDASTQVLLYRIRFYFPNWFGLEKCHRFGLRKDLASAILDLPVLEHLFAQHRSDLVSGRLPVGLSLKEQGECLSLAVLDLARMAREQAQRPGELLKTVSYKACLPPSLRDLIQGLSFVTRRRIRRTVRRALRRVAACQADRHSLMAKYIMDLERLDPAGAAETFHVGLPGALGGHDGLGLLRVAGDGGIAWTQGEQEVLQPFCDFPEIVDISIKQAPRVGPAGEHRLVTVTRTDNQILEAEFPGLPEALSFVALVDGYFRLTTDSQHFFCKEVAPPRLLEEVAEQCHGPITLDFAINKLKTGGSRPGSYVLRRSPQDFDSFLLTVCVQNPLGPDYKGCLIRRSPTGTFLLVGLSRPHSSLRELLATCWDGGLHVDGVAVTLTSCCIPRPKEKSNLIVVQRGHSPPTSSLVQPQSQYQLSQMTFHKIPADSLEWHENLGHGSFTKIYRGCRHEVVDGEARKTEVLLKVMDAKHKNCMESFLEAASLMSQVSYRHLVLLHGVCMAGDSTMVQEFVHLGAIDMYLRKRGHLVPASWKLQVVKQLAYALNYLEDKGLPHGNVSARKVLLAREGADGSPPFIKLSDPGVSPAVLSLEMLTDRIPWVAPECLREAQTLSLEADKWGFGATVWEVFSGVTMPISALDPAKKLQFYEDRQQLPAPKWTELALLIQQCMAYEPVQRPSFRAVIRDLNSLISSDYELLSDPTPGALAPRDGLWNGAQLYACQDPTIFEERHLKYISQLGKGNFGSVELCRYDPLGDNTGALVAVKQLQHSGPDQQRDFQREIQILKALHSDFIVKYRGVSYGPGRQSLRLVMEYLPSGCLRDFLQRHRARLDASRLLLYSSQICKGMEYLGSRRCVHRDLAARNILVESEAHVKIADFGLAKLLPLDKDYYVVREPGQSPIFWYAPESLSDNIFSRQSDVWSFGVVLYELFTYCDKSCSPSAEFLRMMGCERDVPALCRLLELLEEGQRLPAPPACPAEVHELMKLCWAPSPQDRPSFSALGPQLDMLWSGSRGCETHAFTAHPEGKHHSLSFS
Briefly: Inhibition of recombinant human JAK3 C-terminal domain (781 to 1124 residues) expressed in baculovirus infected Sf9 insect cells using GGEEEEYFELVKKKK as substrate by ADP-glo assay.

The target in data set [3] is CDK2/Cyclin A2 (Homo sapiens, UniProt P24941). Briefly: Inhibition of human CDK2/cyclin A using histone H1 as substrate by ADP-glo assay. It is filed as protein-complex assay.
Data set [4] deals with Dual specificity protein kinase CLK1 (Mus musculus, UniProt P22518). The data set can be described thus: Inhibition of mouse recombinant CLK1 expressed in bacterial expression system using GRSRSRSRSRSR as substrate by ADP-glo assay.
The target in data set [5] is Serine/threonine-protein kinase pim-1 (Homo sapiens, UniProt P11309). The data set can be described thus: Inhibition of recombinant human PIM1 expressed in bacterial expression system using histone H1 as substrate by ADP-glo assay.
The target of data set [6] is T1, Receptor-interacting serine/threonine-protein kinase 1 (Homo sapiens). Briefly: Inhibition of RIPK1 in human FADD-deficient Jurkat I 2.1 cells assessed as protection against TNFalpha-induced necroptosis by measuring remaining viable cells at 10 uM measured after 24 hrs by MTS assay relative to TNFalpha. It is filed as cell-based. The gist of the method:
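FADD-deficient Jurkat cells co-treated 24 h with 10 ng/ml human recombinant TNF-α and 10 μM compound; MTS viability normalized to DMSO control (100%); protection delta = viability with TNF-α plus compound minus viability with TNF-α alone (negative if toxic); n = 3.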

The target of data set [7] is Receptor-interacting serine/threonine-protein kinase 3 (Homo sapiens, UniProt Q9Y572). Briefly: Inhibition of recombinant human RIPK3 expressed in baculovirus infected Sf9 insect cells using myelin basic protein as substrate by ADP-Glo assay.
Data set [8] concerns the target T1, Receptor-interacting serine/threonine-protein kinase 1 (Homo sapiens). The data set can be described thus: (§1) Inhibition of recombinant human RIPK1 kinase domain (8 to 322 residues) using myelin basic protein as substrate measured after 120 mins by [gamma-32P]ATP based scintillation counting method.
Data set [9] has as its target T3, Receptor-interacting serine/threonine-protein kinase 1 (Homo sapiens, UniProt Q13546).
T3 sequence (Q13546 whole entry): T1 sequence (whole entry)
The description is as §1.

Data set [10] concerns the target CDK9/cyclin T1 (Homo sapiens, UniProt P50750). The data set can be described thus: Inhibition of human recombinant CDK9/cyclin T expressed in baculovirus infected Sf9 insect cells using YSPTSPSYSPTSPSYSPTSPSKKKK as substrate by ADP-glo assay.
Data set [11] is described as follows: Cytotoxicity against human FADD-deficient Jurkat I 2.1 cells assessed as reduction in cell viability at 10 uM measured after 24 hrs by MTS assay. The note with it: jurkat i 2.1, 24 h. It is filed as cell-based.
The subject of data set [12] is TERT-RPE1. The data set can be described thus: Cytotoxicity against human TERT-RPE1 cells assessed as increase in LDH release at 0.01 to 50 uM measured after 24 hrs by CyQUANT reagent based assay. The format is cell-based. The note with it: tert-rpe1, 24 h, dose 0.01-50 µM. The gist of the method:
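hTERT RPE-1 cells (DMEM-F12-Glutamax, 10% FCS, 37 °C, 5% CO2) exposed 24 h to compound from 0.01 to 50 μM; viability measured.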

The structures appear in SMILES notation. pIC50: −log10 of the molar value.

CDK9/cyclin T1, sequence (O60563 whole entry): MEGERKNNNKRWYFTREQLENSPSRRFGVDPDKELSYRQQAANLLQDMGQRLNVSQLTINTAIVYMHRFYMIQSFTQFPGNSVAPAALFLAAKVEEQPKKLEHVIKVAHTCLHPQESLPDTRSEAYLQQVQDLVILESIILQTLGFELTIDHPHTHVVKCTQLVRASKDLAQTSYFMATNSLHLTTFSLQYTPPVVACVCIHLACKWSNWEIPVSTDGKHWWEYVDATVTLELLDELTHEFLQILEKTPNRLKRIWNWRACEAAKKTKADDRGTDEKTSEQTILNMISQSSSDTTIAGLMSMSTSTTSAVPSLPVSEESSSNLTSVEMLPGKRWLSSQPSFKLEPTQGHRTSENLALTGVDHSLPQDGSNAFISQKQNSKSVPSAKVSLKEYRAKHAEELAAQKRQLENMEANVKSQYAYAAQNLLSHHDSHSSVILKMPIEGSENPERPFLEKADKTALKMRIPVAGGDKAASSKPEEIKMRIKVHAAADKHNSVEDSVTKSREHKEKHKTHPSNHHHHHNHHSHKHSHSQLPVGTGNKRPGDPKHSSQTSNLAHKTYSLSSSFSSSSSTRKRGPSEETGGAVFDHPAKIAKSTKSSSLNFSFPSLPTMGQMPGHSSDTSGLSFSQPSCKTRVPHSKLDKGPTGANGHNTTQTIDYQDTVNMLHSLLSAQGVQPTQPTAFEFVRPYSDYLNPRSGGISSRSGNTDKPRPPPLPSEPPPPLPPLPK
CDK9/cyclin T1, sequence (P50750 whole entry): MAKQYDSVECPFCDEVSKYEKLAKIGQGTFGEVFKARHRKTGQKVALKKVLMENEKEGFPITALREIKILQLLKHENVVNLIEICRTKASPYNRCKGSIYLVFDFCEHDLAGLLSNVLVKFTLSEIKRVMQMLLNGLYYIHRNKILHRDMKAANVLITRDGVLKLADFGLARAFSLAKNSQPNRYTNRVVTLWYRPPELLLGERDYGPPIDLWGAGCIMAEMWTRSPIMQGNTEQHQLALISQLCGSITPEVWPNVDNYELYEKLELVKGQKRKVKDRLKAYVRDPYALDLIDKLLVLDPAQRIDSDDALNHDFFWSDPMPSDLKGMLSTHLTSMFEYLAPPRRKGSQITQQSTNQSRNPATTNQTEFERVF
Dual specificity protein kinase CLK1, sequence (P22518 whole entry): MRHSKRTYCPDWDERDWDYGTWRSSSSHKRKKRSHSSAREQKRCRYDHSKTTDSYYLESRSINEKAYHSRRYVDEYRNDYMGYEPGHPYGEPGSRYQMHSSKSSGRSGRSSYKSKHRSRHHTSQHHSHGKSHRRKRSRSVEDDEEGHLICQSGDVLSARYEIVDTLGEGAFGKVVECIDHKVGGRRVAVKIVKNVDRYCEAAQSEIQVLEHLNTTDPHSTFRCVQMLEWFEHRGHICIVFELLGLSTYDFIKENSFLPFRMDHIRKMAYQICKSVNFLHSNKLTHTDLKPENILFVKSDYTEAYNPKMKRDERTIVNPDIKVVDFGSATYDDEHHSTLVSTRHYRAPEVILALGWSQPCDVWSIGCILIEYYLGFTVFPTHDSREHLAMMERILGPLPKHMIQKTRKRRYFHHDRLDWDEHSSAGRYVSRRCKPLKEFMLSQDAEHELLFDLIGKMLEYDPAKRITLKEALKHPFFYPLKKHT
Serine/threonine-protein kinase pim-1, sequence (P11309 whole entry): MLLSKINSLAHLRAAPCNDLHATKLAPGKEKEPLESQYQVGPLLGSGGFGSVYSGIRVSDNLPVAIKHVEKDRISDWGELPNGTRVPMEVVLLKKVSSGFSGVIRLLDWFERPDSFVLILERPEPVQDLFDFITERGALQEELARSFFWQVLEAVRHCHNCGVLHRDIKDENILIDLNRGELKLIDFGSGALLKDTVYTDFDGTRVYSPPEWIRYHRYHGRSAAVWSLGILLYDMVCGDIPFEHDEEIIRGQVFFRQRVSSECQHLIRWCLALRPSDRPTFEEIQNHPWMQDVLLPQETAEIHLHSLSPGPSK
Receptor-interacting serine/threonine-protein kinase 3, sequence (Q9Y572 whole entry, the tested form may be a part): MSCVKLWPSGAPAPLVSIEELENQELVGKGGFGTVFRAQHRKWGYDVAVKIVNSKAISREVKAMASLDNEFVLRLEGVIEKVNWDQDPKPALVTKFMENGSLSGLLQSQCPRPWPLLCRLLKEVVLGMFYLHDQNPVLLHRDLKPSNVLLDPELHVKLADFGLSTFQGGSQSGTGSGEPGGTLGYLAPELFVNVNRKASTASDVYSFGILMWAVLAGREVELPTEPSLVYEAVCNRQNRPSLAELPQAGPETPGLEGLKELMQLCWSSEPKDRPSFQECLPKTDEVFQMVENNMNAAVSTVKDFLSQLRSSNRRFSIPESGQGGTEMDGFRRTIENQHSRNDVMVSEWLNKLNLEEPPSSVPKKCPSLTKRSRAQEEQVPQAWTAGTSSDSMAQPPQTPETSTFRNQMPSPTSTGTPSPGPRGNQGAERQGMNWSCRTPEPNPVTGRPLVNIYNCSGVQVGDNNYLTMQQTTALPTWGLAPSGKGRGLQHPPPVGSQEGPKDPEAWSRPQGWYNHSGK

Regarding `CCCCNc1nc2ccc([N+](=O)[O-])cc2[nH]1`, the inhibition result in [1] and in [8] was “Dose-dependent effect” in each case. In addition, the pIC50 is below 5.00 in [2]; below 5.00 in data set [3]; 6.10 in [4]; below 5.00 in [5]; below 5.00 in data set [7]; 4.92 in [9]. Besides, the pIC50 in data set [10] was 6.32. In addition, the Activity in data set [6] is 56.9%; in data set [11] it was “Non-Toxic”; in [12], “Non-Toxic”.

For the compound `CCCCNc1nc2cc([N+](=O)[O-])ccc2s1`, the inhibition result in data set [1] and in data set [8] was “Dose-dependent effect” in each case. For the same compound, the pIC50 in [2] is below 5.00; in data set [3] it was below 5.00; in data set [4], below 5.00; in [5], below 5.00; in data set [7], below 5.00; in data set [9] it was 5.54. Also, the pIC50 in data set [10] was below 5.00. The Activity is 56.1% in data set [6], “Non-Toxic” in [11] and “Non-Toxic” in data set [12].
